According to the EternaBench riboswitch data:

Tested on: MS2 coat protein
Experiment: apparent Kd, MS2 coat protein; higher = weaker binding; RNA-MaP array; tryptophan 2.4 mM where present
Method in brief: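 The apparent Kd comes from binding curves fitted cluster by cluster, filtered, and summarised as a median. Those curves followed SNAP-549-labelled MS2 coat protein from 0.7 or 1.5 nM, doubling to 3 µM, on Illumina sequencing-chip clusters where stalled E. coli RNA polymerase had transcribed the designs, without and then with constant ligand. The buffer was 100 mM Tris-HCl pH 7.5, 80 mM KCl, 4 mM MgCl2, BSA, DTT, yeast tRNA and Tween-20, and green signal was normalised to red-channel RNA signal and control-cluster median Fmax.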

[1] = designed as: ON switch for tryptophan, no ligand
[2] = ligand present: tryptophan, designed as: ON switch for tryptophan
[3] = designed as: OFF switch for tryptophan, no ligand
[4] = ligand present: tryptophan, designed as: OFF switch for tryptophan

## AGAAUAUAGUCGGCCGCCACUCUUCAUACAUGAGGAUCACCCAUGUUUAAUUCUUGGAUAUUCUUGAGGACCGGGACAUAGGCAU
[1]
  apparent Kd: 18.4 nM
[2]
  apparent Kd: 16.8 nM

## GAUAUGGAAACAUGUCAGAUCCUUACCGGUCGAGGACCGGUACGGCCGCCACUCGCAAAUAUUGUACAUGAGGAUCACCCAUGUA
[3]
  apparent Kd: 13.1 nM
[4]
  apparent Kd: 13.6 nM

## AUGGUCGACGAUCUGCGAAAAGCAGAUCGACGAGGACCGGUACGGCCGCCACUCGUGUUCAUUAAACAUGAGGAUCACCCAUGUA
[1]
  apparent Kd: 48.8 nM
[2]
  apparent Kd: 21.1 nM

## AAAGAUCGGAAACGAUCGGCGGCUUGGGCGCGAGGACCGGUACGGCCGCCACUCGGGAAACAUGAGGAUCACCCAUGUUGCUAGC
[3]
  apparent Kd: 13.7 nM
[4]
  apparent Kd: 15.2 nM

## UAUCUACAUAUAUAGGUUAUUCGAUUAUUUCGAGGACCGGUACGGCCGCCACUCGUUAACAUAUACAUGAGGAUCACCCAUGUUA
[1]
  apparent Kd: 15.4 nM
[2]
  apparent Kd: 14.5 nM

## AUAAUGAGUGGUGGAUAGGUGAUCCUCUUACGAGGACCGGUACGGCCGCCACUCGAUAACAUGAGGAUCACCCAUGUAAUAAUAA
[3]
  apparent Kd: 15.7 nM
[4]
  apparent Kd: 49.9 nM

## UGAUACCAGUCGGCCGCCACUAUGCUAGAUACUAGCAAUAAAGGGCGACAUGAGGAUCACCCAUGUAGGACCGGGACUGGUAUCU
[3]
  apparent Kd: 11.2 nM
[4]
  apparent Kd: 14.8 nM

## ACCUCAUAGGCGGCCGCCACUGUAAUGACUACGUCAAACAUGAGGAUCACCCAUGUAGUCAAUCACAGGACCGGGUCAUGGGUAG
[1]
  apparent Kd: 39.1 nM
[2]
  apparent Kd: 23.9 nM

## AAUACCGGUCCUCGAAGGUGAUCCUCAUAACGAGGACCGGUACGGCCGCCACUCGAUAACAUGAGGAUCACCCAUGUAAUAAUAA
[3]
  apparent Kd: 187 nM
[4]
  apparent Kd: 138 nM

## CGACACAUGAGGAUCACCCAUGUAAUGACGCGAGGACCGGUACGGCCGCCACUCGCAUGCCAAUGAGCGCAUGCGGCCUGGGUAU
[3]
  apparent Kd: 18.1 nM
[4]
  apparent Kd: 14.5 nM

## GCAUCCUAGUCGGCCGCCACUGGUACGAACACCUUCACCCGUGUGCACAUGAGGAUCACCCAUGUCAGGACCGGGACUAGGAUGC
[1]
  apparent Kd: 9.36 nM
[2]
  apparent Kd: 9.66 nM

## ACAUGAGGAUCACCCAUGUGAAGCAGGGUACGAGGACCGGUACGGCCGCCACUCGAGCAUUAUACCGAGUGAAUGGCAACGAUGU
[3]
  apparent Kd: 15.7 nM
[4]
  apparent Kd: 17 nM

## CCUCAAUCGUCGGCCGCCACUGGAUCAUGCGGAUACAUGAGGAUCACCCAUGUGGGUGUGGUACGCAGGACCGGGACAAGACCCG
[1]
  apparent Kd: 340 nM
[2]
  apparent Kd: 244 nM

## CGAGUAAGAACAAUCGAAUAACGGUUUUCGCGAGGACCGGUACGGCCGCCACUCGUGUGAUAUAACACAUGAGGAUCACCCAUGU
[1]
  apparent Kd: 26.3 nM
[2]
  apparent Kd: 24.4 nM
